What was measured:
MCF7 = experiment: Cytotoxicity against human MCF7 cells after 72 hrs by MTS assay; assay type: functional, cell-based; conditions: Homo sapiens, MCF7, 72 h; read-out: IC50
In short: (§1)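 Cells kept in DMEM with 10% FBS and 1% penicillin-streptomycin, seeded in 96-well plates for 24 h, then exposed to a range of drug concentrations for 72 h at 0.1% DMSO; viability read by MTS assay per manufacturer's protocol.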

[1] = Selectivity ratio of IC50 for African green monkey Vero cells to IC50 for human A549 cells; assay type: ADME, cell-based; conditions: Vero cells and A549 cells, read-out: Ratio IC50
In short: (§2)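 Cell viability (MTS) was measured in A549, MCF-7 and Vero cells kept in DMEM with 10% FBS and 1% penicillin-streptomycin. Cells were plated 24 h before drug, then exposed to a range of concentrations for 72 h, with DMSO held at 0.1%. The ratio divides the Vero IC50 by the IC50 for the tumour line, both from this assay.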

Vero = experiment: Cytotoxicity against African green monkey Vero cells after 72 hrs by MTS assay; assay type: cell-based; conditions: Chlorocebus sabaeus; in short: as §1
[2] = Selectivity ratio of IC50 for African green monkey Vero cells to IC50 for human MCF7 cells; assay type: ADME, cell-based; conditions: Vero cells and MCF7 cells, read-out: Ratio IC50; in short: as §2
A549 = experiment: Cytotoxicity against human A549 cells after 72 hrs by MTS assay; assay type: functional, cell-based; conditions: Homo sapiens, A549, 72 h; read-out: IC50; in short: as §1
Histone deacetylase 8 = target: T1, Histone deacetylase 8 (Homo sapiens, UniProt Q9BY41); experiment: Inhibition of recombinant HDAC8 (unknown origin) expressed in Escherichia coli BL21(DE3) after 60 mins using trichostatin A by label-free mass spectrometry-based SAMDI assay
T1 sequence (Q9BY41 whole entry): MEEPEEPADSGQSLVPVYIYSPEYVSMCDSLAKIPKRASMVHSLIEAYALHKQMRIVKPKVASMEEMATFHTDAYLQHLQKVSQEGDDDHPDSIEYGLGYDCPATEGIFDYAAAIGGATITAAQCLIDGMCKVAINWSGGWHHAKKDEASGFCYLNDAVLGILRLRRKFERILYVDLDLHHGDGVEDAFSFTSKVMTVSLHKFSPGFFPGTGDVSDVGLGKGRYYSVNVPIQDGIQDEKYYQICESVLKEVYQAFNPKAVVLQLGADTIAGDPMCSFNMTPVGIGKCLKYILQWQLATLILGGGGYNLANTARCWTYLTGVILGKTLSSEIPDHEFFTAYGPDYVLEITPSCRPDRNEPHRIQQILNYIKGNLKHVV

[3] = target: T2, Protein deacetylase HDAC6 (Homo sapiens, UniProt Q9UBN7); experiment: Inhibition of recombinant HDAC6 (unknown origin) expressed in Escherichia coli BL21(DE3) after 60 mins using trichostatin A by label-free mass spectrometry-based SAMDI assay
T2 sequence (Q9UBN7 whole entry): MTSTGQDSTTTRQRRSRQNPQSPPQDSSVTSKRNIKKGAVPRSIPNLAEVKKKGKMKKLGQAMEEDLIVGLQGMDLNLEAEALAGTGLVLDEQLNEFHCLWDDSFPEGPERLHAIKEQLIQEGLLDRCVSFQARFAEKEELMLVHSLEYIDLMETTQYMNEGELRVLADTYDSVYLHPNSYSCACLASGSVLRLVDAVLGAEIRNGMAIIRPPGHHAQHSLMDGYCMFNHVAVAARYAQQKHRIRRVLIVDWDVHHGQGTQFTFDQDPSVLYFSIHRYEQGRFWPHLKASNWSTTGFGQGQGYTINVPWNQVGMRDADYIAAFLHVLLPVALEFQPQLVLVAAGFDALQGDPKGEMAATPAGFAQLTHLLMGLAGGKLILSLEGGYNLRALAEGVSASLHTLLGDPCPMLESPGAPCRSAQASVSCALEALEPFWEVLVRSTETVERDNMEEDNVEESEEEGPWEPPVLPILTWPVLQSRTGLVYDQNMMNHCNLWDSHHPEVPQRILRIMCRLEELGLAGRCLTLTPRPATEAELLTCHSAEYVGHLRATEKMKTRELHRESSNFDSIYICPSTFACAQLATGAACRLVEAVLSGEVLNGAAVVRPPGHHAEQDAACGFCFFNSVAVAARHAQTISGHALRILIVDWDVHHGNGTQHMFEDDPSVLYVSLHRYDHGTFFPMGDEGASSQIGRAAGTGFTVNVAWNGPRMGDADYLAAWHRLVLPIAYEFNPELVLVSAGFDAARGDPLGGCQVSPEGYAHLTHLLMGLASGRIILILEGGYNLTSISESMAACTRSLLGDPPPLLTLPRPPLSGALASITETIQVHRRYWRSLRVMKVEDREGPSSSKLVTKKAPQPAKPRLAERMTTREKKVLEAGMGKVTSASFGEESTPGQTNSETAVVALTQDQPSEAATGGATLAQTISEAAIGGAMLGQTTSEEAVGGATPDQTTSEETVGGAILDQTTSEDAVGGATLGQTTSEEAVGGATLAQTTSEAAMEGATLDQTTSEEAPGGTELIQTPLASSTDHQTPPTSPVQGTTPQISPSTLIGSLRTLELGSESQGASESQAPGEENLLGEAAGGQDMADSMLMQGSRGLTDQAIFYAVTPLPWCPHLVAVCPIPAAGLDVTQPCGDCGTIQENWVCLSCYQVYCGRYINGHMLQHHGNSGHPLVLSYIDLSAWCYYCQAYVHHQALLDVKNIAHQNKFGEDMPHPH

Histone deacetylase 1 = Histone deacetylase 1 (Homo sapiens, UniProt Q13547); experiment: Inhibition of recombinant HDAC1 (unknown origin) expressed in Escherichia coli BL21(DE3) after 60 mins using trichostatin A by label-free mass spectrometry-based SAMDI assay
Chain of Histone deacetylase 1 (Q13547 whole entry): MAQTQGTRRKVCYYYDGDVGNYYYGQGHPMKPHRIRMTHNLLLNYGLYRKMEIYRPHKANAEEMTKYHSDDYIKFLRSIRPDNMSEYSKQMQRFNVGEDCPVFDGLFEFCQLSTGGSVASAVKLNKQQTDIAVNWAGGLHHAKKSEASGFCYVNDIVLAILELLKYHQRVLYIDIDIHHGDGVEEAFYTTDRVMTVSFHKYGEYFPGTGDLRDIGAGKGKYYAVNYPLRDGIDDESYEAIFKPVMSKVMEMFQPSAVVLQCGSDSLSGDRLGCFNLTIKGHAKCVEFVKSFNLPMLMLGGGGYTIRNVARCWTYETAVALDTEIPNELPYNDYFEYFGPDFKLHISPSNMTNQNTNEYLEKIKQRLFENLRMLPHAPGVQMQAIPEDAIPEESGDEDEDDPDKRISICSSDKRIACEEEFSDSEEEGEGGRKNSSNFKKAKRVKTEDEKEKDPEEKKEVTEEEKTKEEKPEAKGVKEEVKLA

In the case of `CC[C@H]1OC(=O)[C@H](C)C(=O)[C@H](C)[C@@H](O[C@@H]2O[C@H](C)C[C@H](N(C)Cc3cccc(-c4cn(CCCCCCC(=O)NO)nn4)c3)[C@H]2O)[C@@](C)(OC)C[C@@H](C)C2=NCCN3C(=O)O[C@@]1(C)[C@H]3[C@H]2C`, the IC50 (MCF7) is reported as 860 nM, the selectivity ratio [1] is reported as 2.7 and the IC50 (Vero) is reported as over 20000 nM. The selectivity ratio [2] was 23, the IC50 (A549) was 7480 nM and the IC50 (Histone deacetylase 8) was 310 nM. The IC50 [3] was 3.76 nM and the IC50 (Histone deacetylase 1) was 54.5 nM.

— ChEMBL document CHEMBL3734738, “A structure-activity relationship of non-peptide macrocyclic histone deacetylase inhibitors and their anti-proliferative and anti-inflammatory activities” (Bioorg Med Chem, 2015)
